Laboratory results published in ChEMBL document CHEMBL3351926, “Altertoxins with potent anti-HIV activity from Alternaria tenuissima QUE1Se, a fungal endophyte of Quercus emoryi” (Bioorg Med Chem, 2014).
The source made the active and inactive calls. The calls are words filed in the database; no cut-off is given here.

Legend:
[1] = tested on: Human immunodeficiency virus 1; test: Antiviral activity against HIV1 infected in human A3.01 cells assessed as inhibition of viral replication at 0.5 ug/ml; type: functional
How it was run: (§1)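 A3.01 T lymphocytes were infected with HIV-1 LAV in the presence of compound at a single concentration, 1.5 or 0.5 μg/mL, chosen from the A3.01 cytotoxicity data. Supernatant virus was measured by reverse transcriptase assay, and inhibition was scored on the peak day of virus production. Controls were DMSO at a matching concentration, AZT at 10 and 20 μM, untreated infected cells and mock cells.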

[2] = tested on: Human immunodeficiency virus 1; test: Antiviral activity against HIV1 infected in human A3.01 cells assessed as inhibition of viral replication; type: functional, organism-based
How it was run: (§2)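 A3.01 T cells were infected with HIV-1 LAV in the presence of decreasing compound concentrations, lowered until viral replication reappeared. Virus in culture supernatants was measured by reverse transcriptase assay 9 days post-infection, the peak day for the untreated control. Replication was expressed as % of the untreated (concentration 0) control. Results are the mean and standard deviation of duplicate determinations, and IC50 was read from the dose–response curves.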

[3] = Therapeutic index, ratio of CC50 for human A3.01 cells to IC50 for HIV1 infected in human A3.01 cells; type: cell-based; settings: A3.01 cells (uninfected for CC50; HIV1-infected for IC50)
How it was run: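 The index was calculated from A3.01 cytotoxicity data together with the IC50 for HIV-1 LAV replication in A3.01 cells. Replication was measured by supernatant reverse transcriptase assay 9 days post-infection on dose–response curves run in duplicate.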

[4] = tested on: Human immunodeficiency virus 1; test: Antiviral activity against HIV1 infected in human A3.01 cells assessed as inhibition of viral replication at 1.5 ug/ml; type: functional; how it was run: as §1
[5] = tested on: Human immunodeficiency virus 1; test: Antiviral activity against HIV1 infected in human A3.01 cells assessed as complete inhibition of viral replication at 2.20 uM; type: functional, organism-based; how it was run: as §2
[6] = tested on: Human immunodeficiency virus 1; test: Antiviral activity against HIV1 infected in human A3.01 cells assessed as complete inhibition of viral replication at 20 uM; type: functional, organism-based
How it was run: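 Human A3.01 T-lymphocytes infected with HIV-1 LAV strain while exposed to compound. Virus levels in culture supernatants measured by reverse transcriptase assay. Inhibition read on peak day of virus production, 9 days post-infection in the untreated control. Compared against untreated infected cells, DMSO vehicle at matching concentration, and uninfected mock cells.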

[7] = tested on: Human immunodeficiency virus 1; test: Antiviral activity against HIV1 infected in human A3.01 cells assessed as complete inhibition of viral replication at 1.50 uM; type: functional, organism-based; how it was run: as §2

| Structure (SMILES) | inhibition at 0.5 µg/mL [1] [%] | IC50 [2] [nM] | selectivity ratio [3] | inhibition at 1.5 µg/mL [4] [%] | inhibition [5] | inhibition [6] | inhibition [7] |
| --- | --- | --- | --- | --- | --- | --- | --- |
| O=C1CC[C@]2(O)c3c(ccc(O)c31)-c1ccc(O)c3c1[C@H]2[C@H]1O[C@H]1C3=O | 97 | 210 | 6.5 | – | – | – | – |
| O=C1C[C@H](O)[C@@H]2c3c(ccc(O)c31)-c1ccc(O)c3c1[C@@]2(O)CCC3=O [ALTERTOXIN I] | – | 1420 | 3 | 97 | Active | – | – |
| O=C1C=C[C@H]2c3c(ccc(O)c31)-c1ccc(O)c3c1[C@H]2[C@H]1O[C@H]1C3=O | – | – | – | 33 | – | – | – |
| Cc1cn([C@H]2C[C@H](N=[N+]=[N-])[C@@H](CO)O2)c(=O)[nH]c1=O | – | – | – | – | – | Active | – |
| O=C1C[C@@H](O)[C@H]2c3c(ccc(O)c31)-c1ccc(O)c3c1[C@H]2[C@H]1O[C@H]1C3=O | – | 90 | 50 | 97 | – | – | – |
| O=C1c2c(O)ccc3c2[C@H](c2ccc(O)c4c2[C@H]3[C@H]2O[C@H]2C4=O)[C@H]2O[C@@H]12 | – | 290 | 15 | 97 | – | – | Active |
